High-throughput results from PubChem.
Lipid droplet = modulators of hepatic lipid droplet formation | AML12 mouse hepatocytes, oleate lipid droplets, BODIPY imaging | inhibition, % at 6.5 µM | 240,000 compounds, 0.4% hits;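 active = lipid droplet intensity inhibited by at least 50%, with more than 500 cells counted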
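Material: mouse AML12 hepatocyte cell line, fixed after treatment; Timing: compound with oleate, overnight; Technique: high-content imaging of BODIPY-stained droplets and DAPI nuclei; Probe or stimulus: oleate, 100 µM final; Dosing: compound at 6.5 µM only.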
MC4R barr agon = human MC4R agonism via beta-arrestin; P32245; U2OS MC4R beta-arrestin complementation, luminescence; percent of melanotan II response, DMSO zero; activation, % at 8.9 µM; 360,000 compounds, 0.98% hits; AID 540308;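 active = activation above a per-plate cutoff, the mean activation of sample wells on that plate plus 3 SD, cut at about 8% in these data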
NTR1 agonist = NTR1 (human) agonism | P30989 | NTR1-U2OS beta-arrestin-GFP spot imaging, agonist mode | activation, % at 20 µM | 330,000 compounds, 0.17% hits | AID 493036;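 active = activation at or above 40% of the spot to cytoplasm intensity ratio, with at least 20 cells analyzed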;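 also: 0% = DMSO without peptide and 100% = 100 nM NTR1 peptide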
MC4R antagonist = antagonists of human melanocortin 4 receptor (MC4R). P32245. MC4R-expressing cells, MTII-stimulated cAMP, LANCE TR-FRET. inhibition, % at 6.5 µM. 360,000 compounds, 0.48% hits. AID 540295;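 active = inhibition above its plate's cutoff, the mean of tested wells on that plate plus 3 SD, cut at about 29% in these data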;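 also: 0% = Melanotan II alone and 100% = Melanotan II plus saturating MCL0020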
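material = U2OS cells stably expressing human melanocortin 4 receptor (MC4R) | also added = Melanotan II challenge | dosing = single nominal compound dose of 6.5 µM | detection = TR-FRET with Eu-cAMP and labeled anti-cAMP, 671 nm | replication = singlicate | timing = compound 30 min, challenge 1 h, detection 1 h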
HTR2A ag = activates the mouse 5-HT2A serotonin receptor; P35363; CHO-K1 mHTR2A beta-arrestin complementation, luminescence; percent of 30 µM serotonin response; activation, % at 7.6 µM; 360,000 compounds, 0.66% hits; AID 624169;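 active = activation above a run cutoff, the mean activation of all tested compounds plus 3 SD, cut at about 14% in these data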;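 also: 0% = plate median of compound wells and 100% = 30 µM serotonin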
Target sequence (P35363 whole entry, looked up): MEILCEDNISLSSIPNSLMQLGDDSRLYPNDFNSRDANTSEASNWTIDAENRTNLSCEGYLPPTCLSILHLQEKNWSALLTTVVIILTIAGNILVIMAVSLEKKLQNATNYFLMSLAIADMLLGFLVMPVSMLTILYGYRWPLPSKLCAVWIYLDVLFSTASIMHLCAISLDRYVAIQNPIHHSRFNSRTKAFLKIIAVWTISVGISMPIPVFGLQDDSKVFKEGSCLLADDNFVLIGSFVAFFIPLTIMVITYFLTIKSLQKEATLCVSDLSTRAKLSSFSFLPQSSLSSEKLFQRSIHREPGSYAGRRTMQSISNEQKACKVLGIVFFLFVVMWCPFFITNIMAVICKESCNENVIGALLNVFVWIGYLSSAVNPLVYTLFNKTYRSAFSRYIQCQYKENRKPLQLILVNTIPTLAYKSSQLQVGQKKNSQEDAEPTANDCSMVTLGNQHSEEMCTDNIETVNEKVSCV
PREPL inhibitor = inhibits the human prolyl oligopeptidase-like enzyme; AID 2751; Q4J6C6; recombinant PREPL, fluorescence polarization activity-based probe; inhibition, % at 5.96 µM; 320,000 compounds, 0.68% hits; in the data active = inhibition above about 43%;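 also: 0% = enzyme with DMSO and 100% = wells lacking enzyme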
NTR1 ag confirm = confirmation of agonists of human NTR1 | shares compounds with NTR1 agonist | NTR1-U2OS beta-arrestin-GFP translocation imaging | activation, % at 20 µM | 480 compounds, 38% hits | AID 504550;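 active = mean activation at 20 µM of at least 40%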;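 also: 0% = DMSO without peptide and 100% = 100 nM NTR1 peptide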
* hit, by the source's call; . = no result shown. Rows were chosen to be rich in hits. Some 2.7% of all compounds tested hit in one or more screens of this group.

SMILES	Lipid droplet	MC4R barr agon	NTR1 agonist	MC4R antagonist	HTR2A ag	PREPL inhibitor	NTR1 ag confirm
CC(C)(C)OC(=O)NCCCCCNC(=O)c1[nH]cnc1C(=O)N[C@@H](Cc1ccccc1)C(=O)OCc1ccccc1	16	5	53*	-6	1	-3	23
COc1ccc(S(=O)(=O)Nc2ccccc2C(=O)Nc2nc(-c3ccc(F)cc3)cs2)cc1OC	-47	-3	45*	10	7	13	7
Cc1ccc(Sc2c([N+](=O)[O-])c(=O)n(C)c3ccccc23)cc1	4	-3	67*	12	-3	6	73*
CCCCCCCCn1c2c(c(=N)c3ccccc31)CCC2	-167	7	61*	-4	-2	.	50*
CCOC(=O)/C(=C\c1cccc(O)c1)c1nc2sc(C)c(C)c2c(=O)[nH]1	-36	-3	43*	17	0	-3	51*
CN(Cc1ccccc1)C(=O)c1[nH]cnc1C(=O)N[C@@H](Cc1ccccc1)C(=O)OCc1ccccc1	-4	4	42*	1	23*	-5	2
O=C(NCc1ccccc1)C1CCC(CNS(=O)(=O)c2cccs2)CC1 (configuration not stated)	0	-1	42*	6	-3	1	-4
O=S(=O)(Nc1ccc(Cc2ccncc2)cc1)c1cccs1	.	-1	0	13	-4	17	.
Cc1ccc(SCC(=O)Nc2cccc(C)c2)cc1	-7	-2	-1	-1	5	-10	.
Clc1ccc(N2O[C@H]3C=C[C@@H]2C3)nc1	.	.	.	.	-4	.	.
CN(C(=O)COc1ccccc1C(=O)NCCOc1ccccc1)c1ccccc1	-9	4	107*	27	-1	2	63*
COc1cccc(C(=O)NC2CCCc3c2cnn3-c2ccc(C)c(C)c2)c1OC (configuration not stated)	-1	0	1	20	-2	-1	.
Cc1cccc(Nc2nc(N)c([N+](=O)[O-])c(N3CC(C)CC(C)C3)n2)c1 (configuration not stated)	28	0	46*	27	-4	4	36
Cc1cc(C)cc(NC(=O)COc2coc(CN3CCc4ccccc4C3)cc2=O)c1	.	1	14	2	2	-3	.
COc1cc2c(cc1OC)C(Nn1cnnc1)=NC1(CCCC1)C2	12	-1	-1	9	0	-1	.
O=c1cc(-c2ccc(O)cc2)oc2cc(O)c(C3OC(CO)C(O)C(O)C3O)c(O)c12 (configuration not stated)	-1	0	41*	5	-1	16	52*
O=[N+]([O-])c1ccccc1NCCNc1ncc(C(F)(F)F)cc1Cl	13	2	11	-5	0	1	.
Cc1noc(C)c1CSCC(=O)Nc1nc(-c2ccc(F)c(F)c2)cs1	.	-2	20	7	0	11	.
COc1cc(/C=N/Nc2nc(-c3ccc(S(=O)(=O)N(C)C)cc3)cs2)ccc1O	2	4	70*	11	5	9	79*
COc1cccc2sc(N(CCN(C)C)C(=O)/C=C/c3cccs3)nc12	26	7	8	7	-4	9	.
CCOC(=O)c1c(C)n(C)c2ccc(OCC(O)Cn3nc(C)c(Br)c3C)cc12 (configuration not stated)	-6	-2	41*	4	-4	23	11
O=C(Nc1nc(-c2cccc([N+](=O)[O-])c2)cs1)c1cccc([N+](=O)[O-])c1C(=O)O	2	-2	2	9	0	-2	.
CCC(C)n1c(OC)nc2c1c(=O)n(C)c(=O)n2C (configuration not stated)	-9	0	0	17	4	4	.
O=C(COC(=O)c1cc[n+]([O-])cc1)Nc1cccc(Br)c1	.	4	0	1	0	.	.
COc1ccc(CN2CCN(CCc3ccccc3)C(CCO)C2)c(Cl)c1OC (configuration not stated)	-1	0	0	6	-8	12	.
SMILES	Lipid droplet	MC4R barr agon	NTR1 agonist	MC4R antagonist	HTR2A ag	PREPL inhibitor	NTR1 ag confirm
CCOc1cc(C(=O)NC2CCCCCCC2)cc(OCC)c1OCC	.	3	2	12	-4	0	.
O=C(/C=C/c1cccnc1)c1ccc(F)c(F)c1	-10	0	61*	12	8	3	69*
c1ccc(CN2CCC(Nc3nc(-c4ccccc4)nc4ccccc34)CC2)cc1	3	4	42*	5	0	-24	42*
O=C(/C=C/c1cccc(OCc2ccccc2)c1)c1cccnc1	2	-1	54*	10	-2	-8	2
Fc1ccccc1-c1nc(NCc2ccco2)c2ccccc2n1	26	1	0	-1	12	1	.
COC(=O)c1c[nH]n2c(=O)cc(CCl)nc12	-3	-1	-1	1	1	-7	.
CN1/C(=C/C=C/c2n(C)c3cc([N+](=O)[O-])c([N+](=O)[O-])cc3[n+]2C)C(C)(C)c2ccccc21	.	-6	.	-29	-16	.	.
CCOc1ccc(C(C(=O)NCC2CCCO2)N(C(=O)c2snc(C(N)=O)c2N)c2ccc(F)cc2)cc1 (configuration not stated)	4	-2	44*	15	1	-3	4
O=C(OC1CCOC1=O)c1ccccc1C(=O)c1ccc(Cl)c([N+](=O)[O-])c1 (configuration not stated)	.	0	9	23	3	10	.
COc1ccc(OC)c(C(=O)N(C)C2CCCN(Cc3ccccc3F)C2)c1 (configuration not stated)	-8	-1	0	11	2	-11	.
Cc1cc(C)cc(C(=O)N2CCC(CCC(=O)NC3CC3)CC2)c1	3	0	1	3	-5	-1	.
CC(C)c1ccc(NC(=O)CN(Cc2ccccc2)S(C)(=O)=O)cc1	-6	3	-2	1	-3	-11	.
C#CCOCCOCCOCCNc1nc(N2CCN(C(=O)C([C@@H](C)CC)n3cc(C(N)COC(=O)C(F)(F)F)nn3)CC2)nc(N2CCN(C(=O)[C@H](CCC(=O)O)n3cc(C(N)CC(C)C)nn3)CC2)n1 (some centres not stated)	.	.	0	.	.	-3	.
Cn1c(=O)c(=O)n(C)c2cc(N3CCOCC3)c(NS(=O)(=O)c3ccc(F)c(Cl)c3)cc21	-24	-3	1	8	-3	18	.
CC(C)(C)c1ccc(OCCOc2ccc(C(C)(C)C)cc2NC=O)c(NC=O)c1	0	2	43*	23	-1	8	23
CCOc1cc(/C=C2/C(=O)ON=C2C)ccc1OCc1ccccc1	-14	.	48*	.	.	2	54*
CC(=O)c1ccc(S(=O)(=O)Nc2ccc(N3CCOCC3)cc2)cc1	18	-2	-2	-3	2	1	.
O=C(/C(=C/c1ccc(Cl)cc1)c1nc2ccccc2[nH]1)c1cccs1	-48	-2	54*	9	-3	7	62*
